Experiment [1] has as its target T1, Epac2 (Mus musculus, UniProt Q9EQZ6).
T1 sequence (Q9EQZ6 1-993 isoform Q9EQZ6-3): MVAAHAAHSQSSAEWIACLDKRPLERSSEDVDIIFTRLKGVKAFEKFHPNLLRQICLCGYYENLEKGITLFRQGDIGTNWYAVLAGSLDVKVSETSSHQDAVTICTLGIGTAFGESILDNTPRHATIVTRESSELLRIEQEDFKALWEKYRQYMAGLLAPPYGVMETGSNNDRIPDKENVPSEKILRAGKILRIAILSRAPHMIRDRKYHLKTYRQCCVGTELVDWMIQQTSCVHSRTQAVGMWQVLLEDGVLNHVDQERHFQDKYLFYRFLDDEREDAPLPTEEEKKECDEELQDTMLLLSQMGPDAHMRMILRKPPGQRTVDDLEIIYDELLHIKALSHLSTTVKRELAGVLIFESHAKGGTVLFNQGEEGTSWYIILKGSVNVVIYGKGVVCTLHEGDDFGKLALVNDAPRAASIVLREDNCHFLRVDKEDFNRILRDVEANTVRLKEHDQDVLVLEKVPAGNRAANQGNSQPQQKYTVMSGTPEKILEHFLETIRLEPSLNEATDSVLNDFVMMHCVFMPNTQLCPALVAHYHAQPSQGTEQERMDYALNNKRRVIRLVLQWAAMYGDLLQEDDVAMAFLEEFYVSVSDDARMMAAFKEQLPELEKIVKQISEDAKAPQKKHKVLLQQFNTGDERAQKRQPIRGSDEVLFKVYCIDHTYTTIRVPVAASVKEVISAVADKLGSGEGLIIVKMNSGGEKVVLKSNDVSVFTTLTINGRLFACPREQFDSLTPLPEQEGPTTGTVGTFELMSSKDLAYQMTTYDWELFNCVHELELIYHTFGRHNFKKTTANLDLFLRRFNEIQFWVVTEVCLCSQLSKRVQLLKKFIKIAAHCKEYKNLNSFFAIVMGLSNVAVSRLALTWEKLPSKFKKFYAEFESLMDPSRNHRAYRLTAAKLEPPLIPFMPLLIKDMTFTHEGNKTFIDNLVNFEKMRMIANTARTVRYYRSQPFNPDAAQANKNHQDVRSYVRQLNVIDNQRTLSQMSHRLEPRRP
Kind of experiment: 8-NBD-cAMP competition binding to Epac2, dose-dependent titration.

The subject of the next experiment is HEK293/Epac1 cells. Kind of experiment: Epac1-mediated Akt/PKB phosphorylation. The experiment is classed as cell-based. The conditions noted are these: 10 μM, 5 min pretreatment before 10 μM 007-AM. In outline: (§1)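 HEK293 cells ectopically expressing Epac1 or Epac2 were pretreated, or not, with 10 μM test compound and then stimulated with 10 μM 007-AM. Cell lysates were analysed by Western blot with anti-phospho-Ser473 and anti-phospho-Thr308 PKB antibodies.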

In experiment [2] the target is T1, Epac2. Kind of experiment: cAMP-mediated Epac2 GEF activity, purified recombinant full-length protein. The experiment is classed as biochemical. The note with it: for Inhibition of Epac2 GEF activity: 25 μM compound in the presence of equal concentration (25 μM) of cAMP.
In a further experiment the test system is type II PKA holoenzyme. Kind of experiment: Counter-screen: type II PKA holoenzyme activity. Type of experiment: biochemical. The conditions noted are these: 25 μM compound, 100 μM cAMP. (In general: A counterscreen serves to expose hits that act by an unwanted route or on another target.)
In another experiment the test system is HEK293/Epac2 cells. Kind of experiment: Epac2-mediated Akt/PKB phosphorylation. Type of experiment: cell-based. The conditions noted are these: 10 μM, 5 min pretreatment before 10 μM 007-AM. In outline: as §1
The next experiment has as its system type I PKA holoenzyme. Kind of experiment: Counter-screen: type I PKA holoenzyme activity. Type of experiment: biochemical. The conditions noted are these: 25 μM compound, 100 μM cAMP.
Another experiment deals with T2, Epac1 (Homo sapiens, UniProt O95398).
T2 sequence (O95398 1-923): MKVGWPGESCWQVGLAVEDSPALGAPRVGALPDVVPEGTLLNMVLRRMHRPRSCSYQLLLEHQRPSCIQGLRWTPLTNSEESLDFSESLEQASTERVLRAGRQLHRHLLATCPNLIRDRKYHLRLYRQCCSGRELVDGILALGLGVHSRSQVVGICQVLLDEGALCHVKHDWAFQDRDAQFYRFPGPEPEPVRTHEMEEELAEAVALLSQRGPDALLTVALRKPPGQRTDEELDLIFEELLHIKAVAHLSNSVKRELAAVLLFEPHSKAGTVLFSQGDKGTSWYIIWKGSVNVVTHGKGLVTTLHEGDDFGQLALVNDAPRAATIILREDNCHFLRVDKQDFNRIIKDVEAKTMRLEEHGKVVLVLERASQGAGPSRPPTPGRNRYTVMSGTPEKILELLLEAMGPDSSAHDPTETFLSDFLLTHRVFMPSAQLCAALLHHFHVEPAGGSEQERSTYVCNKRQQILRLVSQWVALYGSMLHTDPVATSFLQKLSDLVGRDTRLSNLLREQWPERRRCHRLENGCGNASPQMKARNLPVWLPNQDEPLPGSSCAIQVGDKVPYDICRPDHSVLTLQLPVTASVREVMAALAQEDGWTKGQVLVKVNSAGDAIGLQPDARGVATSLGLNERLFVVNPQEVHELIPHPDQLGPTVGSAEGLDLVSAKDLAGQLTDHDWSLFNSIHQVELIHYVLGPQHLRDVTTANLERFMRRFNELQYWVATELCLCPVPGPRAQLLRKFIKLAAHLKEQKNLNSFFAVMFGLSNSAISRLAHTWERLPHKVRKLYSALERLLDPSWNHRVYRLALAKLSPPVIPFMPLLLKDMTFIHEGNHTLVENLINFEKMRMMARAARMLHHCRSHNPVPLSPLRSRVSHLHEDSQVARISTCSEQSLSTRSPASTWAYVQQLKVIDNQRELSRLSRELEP
Kind of experiment: cAMP-mediated Epac1 GEF activity. The experiment is classed as biochemical. The conditions noted are these: for Inhibition of Epac1 GEF (Rap1-GDP exchange) activity: 25 μM compound in the presence of equal concentration (25 μM) of cAMP.

Where [3] appears, read: 25 μM in the presence of equal molar concentration of cAMP, unpublished data.

The structures appear in SMILES notation.

What is called IC50 is the point on the concentration scale where inhibition reaches its midpoint.

`N#Cc1c(C2CCCCC2)nc(S)[nH]c1=O` [5a] had an IC50 on Epac2 [1] of over 300 µM. For the same compound, the “Relative Potency (RA)” value on Epac2 [1] (RA = IC50, cAMP/IC50, compound) is given as under 0.16.

In the case of `Cc1ccc(C)c(CSc2nc(C3CC3)c(C#N)c(=O)[nH]2)c1` [6g, 4-Cyclopropyl-2-(2,5-dimethylbenzylsulfanyl)-6-oxo-1,6-dihydro-pyrimidine-5-carbonitrile], the “Block of Epac1-mediated Akt phosphorylation” value in the experiment on HEK293/Epac1 cells is “completely blocked”. For the same compound, the “Inhibition of Epac2 GEF activity” value on Epac2 [2] is on record as “inhibit Epac2 GEF activity to basal levels”. Besides, the “Effect on cAMP-induced type II PKA holoenzyme activation” value with type II PKA holoenzyme is reported as “not to alter”. In addition, in the experiment on HEK293/Epac2 cells, the “Block of Epac2-mediated Akt phosphorylation” value was “completely blocked”. Further, the “Effect on cAMP-induced type I PKA holoenzyme activation” value in the experiment with type I PKA holoenzyme was “not to alter”. Also, the “Inhibition of Epac1 GEF (Rap1-GDP exchange) activity” value at Epac1 was “more Epac2-specific”.

With `Cc1ccc(C)c(CSc2nc(C3CCCC3)c(C#N)c(=O)[nH]2)c1` [6h, 4-Cyclopentyl-2-(2,5-dimethyl-benzylsulfanyl)-6-oxo-1,6-dihydro-pyrimidine-5-carbonitrile], in the experiment with HEK293/Epac1 cells, the “Block of Epac1-mediated Akt phosphorylation” value is given as “completely blocked”. At Epac2 [2], the “Inhibition of Epac2 GEF activity” value is “inhibit Epac2 GEF activity to basal levels”. Besides, the “Effect on cAMP-induced type II PKA holoenzyme activation” value in the experiment on type II PKA holoenzyme is “not to alter”. Moreover, in the experiment on HEK293/Epac2 cells, the “Block of Epac2-mediated Akt phosphorylation” value is recorded as “completely blocked”. The “Effect on cAMP-induced type I PKA holoenzyme activation” value in the experiment with type I PKA holoenzyme is “not to alter”. Moreover, the “Inhibition of Epac1 GEF (Rap1-GDP exchange) activity” value at Epac1 is reported as “inhibit Epac1-mediated Rap1-GDP exchange activity”.

In turn, `Cc1ccc(C)c(CSc2nc(C3CCNCC3)c(C#N)c(=O)[nH]2)c1` [6k] showed an IC50 on Epac2 [1] of over 300 µM.

In the case of `N#Cc1c(C2CCCCC2)nc(Nc2ccccc2)[nH]c1=O` [8a], at Epac2 [1], the half-inhibitory concentration (IC50) was over 300 µM.

Consider `N#Cc1c(C2CCCCC2)nc(Nc2ccc(Cl)cc2)[nH]c1=O` [8b], for which the half-inhibitory concentration (IC50) on Epac2 [1] is over 300 µM.

`N#Cc1c(C2CCCCC2)nc(SCC(=O)Nc2ccccc2)[nH]c1=O` [11a] displayed an IC50 at Epac2 [1] of over 300 µM.

Compound `Cc1cc(C)c(NC(=O)CSc2nc(C3CCCCC3)c(C#N)c(=O)[nH]2)c(C)c1` [11b] showed an IC50 on Epac2 [1] of over 300 µM.

`Cc1ccc(NC(=O)CSc2nc(C3CCCCC3)c(C#N)c(=O)[nH]2)cc1` [11c]: the 50% inhibitory concentration (IC50) on Epac2 [1] is over 300 µM.

For `O=S(=O)(NCCNC/C=C/c1ccc(Br)cc1)c1cccc2cnccc12` [H89, reference compound], in the experiment on type II PKA holoenzyme, the “Effect on cAMP-induced type II PKA holoenzyme activation” value is reported as “blocked the type I or II PKA activities completely”. Moreover, the “Effect on cAMP-induced type I PKA holoenzyme activation” value in the experiment on type I PKA holoenzyme is on record as “blocked the type I or II PKA activities completely”.

For the compound `Cc1ccc(C)c(CSc2nc(C3CCCCC3)c(C#N)c(=O)[nH]2)c1` [compound 1], on Epac2 [2] (setting [3]), the “Inhibition of Epac2 activity” value is listed as “completely inhibiting”. For the same compound, the “Inhibition of Epac1 activity” value on Epac1 (setting [3]) is recorded as “completely inhibiting”.

For `N#Cc1c(C2CCCCC2)nc(SCC(=O)O)[nH]c1=O` [compound 10], the IC50 at Epac2 [1] was over 300 µM.
